Measured values from publication PMC11439923 (Scientific Reports, 2024).

How the values were obtained:
healthy mice = settings: cited from earlier work
FaDu spheroids = experiment: Three-dimensional culture, spheroid live/dead staining; type: cell-based, human; settings: 50 µM cisplatin, 72 h
Procedure, shortened: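 FaDu seeded 500 cells/well in U-bottom ultralow-attachment plates, spheroids formed over 72 h at 37 °C, 5% CO2. Spheroids exposed 72 h to a concentration series of test compound or platinum reference. Stained 1 h with Hoechst 33342 (live) and ethidium homodimer-1 (dead), imaged by high-content system. Read-out: Hoechst/EthD-1 mean fluorescence intensity ratio. One-way ANOVA with Tukey's test.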

[1] = test system: HNSCC cell lines (FaDu, Cal-27, and Ca9-22); experiment: Cell viability assay; type: cell-based, human; settings: Cal-27 and FaDu; 1 µM single agent; 48 and 72 h; MTT
Procedure, shortened: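 Seeded 8 × 10^3 cells/well in 10% FBS medium: MEM for Ca9-22; high-glucose DMEM for FaDu, Cal-27, HaCaT; DMEM/F12 for HK-2. Grown 24 h at 37 °C, 5% CO2, then dosed 24, 48 or 72 h: derivatives 0.001–20 µM, parent glycoside and platinum reference 0.01–50 µM. MTT 0.5 mg/ml 4 h, formazan dissolved in DMSO, A570. IC50 by nonlinear regression. Triplicate, ≥3 independent experiments.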

cathepsin D (CTSD) = experiment: Western blot of cathepsin D; type: cell-based, human; settings: 36 h, ECDD-S18 0.1, 1, 2 µM, bafilomycin A1 0.1 µM, vs DMSO
Procedure, shortened: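 Cal-27 or FaDu seeded 5 × 10^5 cells per 60 mm dish for 24 h, treated 36 h with test compound (0.1, 1, 2 µM), 0.1 µM bafilomycin A1 or DMSO. RIPA lysates run on SDS-PAGE, transferred to PVDF, blocked in 5% milk 1 h. Probed overnight at 4 °C for pro/mature cathepsin D, N-cadherin, GAPDH; HRP secondary, ECL on film. Densitometry normalised to GAPDH, fold change versus untreated.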

CTSD mRNA = experiment: Quantitative RT-PCR of CTSD; type: cell-based, human; settings: 36 h, ECDD-S18 0.1, 1, 2 µM, bafilomycin A1 0.1 µM, vs DMSO
V-ATPase activity = experiment: LysoTracker Red staining; type: cell-based, human; settings: Cal-27 and FaDu; 0.1 µM; 24 h
Procedure, shortened: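 Cal-27 and FaDu plated 8 × 10^3 cells/well in black 96-well plates for 24 h. Treated 24 h with test compound (0.1, 1, 2 µM) or 0.1 µM bafilomycin A1. LysoTracker 2 h, immediate fixation in 4% paraformaldehyde 20 min, DAPI 30 min at room temperature. Lysosomal fluorescence intensity quantified by high-content imaging.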

[2] = test system: E-cadherin mRNA and protein; experiment: E-cadherin expression; type: cell-based, human; settings: Cal-27 and FaDu; 36 h; ECDD-S18 0.1, 1, 2 µM, bafilomycin A1 0.1 µM

For `N.N.[Cl][Pt][Cl]` [Cisplatin], the “WBC and RBC levels” value (healthy mice) is given as “marked decrease”, the body weight loss (healthy mice) is given as 30–40% and the “Live/dead cell ratio (Hoechst 33342 to EthD-1)” value (FaDu spheroids) is given as “significantly reduced”. The cell viability [1] was “slight suppression”.

With `CO/C1=C\C(C)=C\[C@@H](C)[C@@H](O)[C@@H](C)C/C(C)=C/C=C/[C@H](OC)[C@@H]([C@@H](C)[C@@H](O)[C@H](C)[C@@]2(O)C[C@@H](O)[C@H](C)[C@@H](C(C)C)O2)OC1=O` [bafilomycin A1] the “protein expression of mature CTSD” value (cathepsin D (CTSD); Cal-27) was “downregulated”, the “protein expression of mature CTSD” value (cathepsin D (CTSD); FaDu) was “downregulated” and the “mRNA expression of CTSD” value (CTSD mRNA; Cal-27) was “significantly decreased”. For the same compound, the “mRNA expression of CTSD” value (CTSD mRNA; FaDu) was “significantly decreased”, the “LysoTracker red fluorescence intensity relative to DMSO control” value (V-ATPase activity) was “significantly decreased” and the “expression of E-cadherin mRNA and protein” value [2] was “no effect”.
